Laboratory results published in ChEMBL document CHEMBL3044661, “Antifungal clerodane diterpenes from Macaranga monandra (L) Muell. et Arg. (Euphorbiaceae)” (J Agric Food Chem, 2003).
Active and inactive are the calls of the source. The rule behind the calls is not given here.

What was measured:
Diaporthe ampelina = assay: Growth inhibition of Diaporthe ampelina at 30 uM after 120 hr by microtiter assay; type: functional; conditions: read-out: GI
Method in brief: (§1)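 96-well broth microassay against Phomopsis viticola or P. obscurans. Conidial inoculum was filtered and photometrically set to 1.0×10^6 conidia/mL. Final doses were 0.3, 3.0 and 30.0 µM, in duplicate. Incubation was at 24 ± 1 °C with a 12-h photoperiod, and A620 was recorded at 120 h. Mean percent inhibition (n = 4) was taken against untreated positive controls (n = 32). Split-plot design, replicated twice in time.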

[1] = system: Colletotrichum gloeosporioides; assay: Growth inhibition of Colletotrichum gloeosporioides at < / = 30 uM after 48 to 72 hr by microtiter assay; type: functional, organism-based
Method in brief: (§2)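 96-well broth microassay. Conidia came from 7–10-day PDA cultures, were filtered through miracloth and set photometrically (625 nm %T curve) to 1.0×10^6 conidia/mL. Final doses were 0.3, 3.0 and 30.0 µM, in duplicate. Plates ran at 24 ± 1 °C with a 12-h photoperiod. A620 was read at 48 and 72 h. Percent inhibition (n = 4) was taken relative to untreated growth controls (n = 32). Split-plot design, replicated twice in time.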

Botrytis cinerea = assay: Growth inhibition of Botryotinia fuckeliana at 30 uM after 48 hr by microtiter assay; type: functional; conditions: read-out: GI; method in brief: as §2
Colletotrichum fragariae [2] = assay: Growth inhibition of Colletotrichum fragariae at < / = 30 uM after 72 hr by microtiter assay; type: functional, organism-based; method in brief: as §2
Fusarium oxysporum = assay: Growth inhibition of Fusarium oxysporum at < / = 30 uM after 48 to 72 hr by microtiter assay; type: functional, organism-based; method in brief: as §2
Colletotrichum acutatum [3] = assay: Growth inhibition of Colletotrichum acutatum at < / = 30 uM after 48 to 72 hr by microtiter assay; type: functional, organism-based; method in brief: as §2
[4] = system: Colletotrichum gloeosporioides; assay: Growth stimulation of Colletotrichum gloeosporioides at low concentration by microtiter assay; type: organism-based; conditions: in vivo; method in brief: as §2
Colletotrichum fragariae [5] = assay: Antifungal activity against Colletotrichum fragariae assessed as zone of inhibition at 50 ug/ml after 4 days by TLC bioautographic analysis; type: functional; conditions: 96 h, read-out: IZ
Method in brief: (§3)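 TLC bioautography on silica gel GF plates with fluorescent indicator. Compounds were spotted in a dose series at final 3.12–100 µg/mL. Plates were sprayed three times with conidia at final 3.0×10^5 conidia/mL in potato-dextrose broth with 0.1% Tween-80, then held in a moisture chamber at 24 ± 1 °C with a 12-h photoperiod. Inhibition zones (mm) were read at 4 d and reported as mean ± SD.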

[6] = system: Colletotrichum gloeosporioides; assay: Antifungal activity against Colletotrichum gloeosporioides assessed as zone of inhibition at 100 ug/ml after 4 days by TLC bioautographic analysis; type: functional; conditions: 96 h, read-out: IZ; method in brief: as §3
Colletotrichum acutatum [7] = assay: Growth stimulation of Colletotrichum acutatum at low concentration by microtiter assay; type: organism-based; conditions: in vivo; method in brief: as §2
Colletotrichum fragariae [8] = assay: Antifungal activity against Colletotrichum fragariae assessed as zone of inhibition at 100 ug/ml after 4 days by TLC bioautographic analysis; type: functional; conditions: 96 h, read-out: IZ; method in brief: as §3
Colletotrichum fragariae [9] = assay: Antifungal activity against Colletotrichum fragariae assessed as zone of inhibition at 25 ug/ml after 4 days by TLC bioautographic analysis; type: functional; conditions: 96 h, read-out: IZ; method in brief: as §3
Phomopsis obscurans [10] = assay: Growth stimulation of Phomopsis obscurans at low concentration by microtiter assay; type: organism-based; conditions: paraphomopsis obscurans, in vivo; method in brief: as §1
Phomopsis obscurans [11] = assay: Growth inhibition of Phomopsis obscurans at 30 uM after 120 hr by microtiter assay; type: functional; conditions: Paraphomopsis obscurans, read-out: GI; method in brief: as §1

Compound	inhibition of growth at 30 µM (Diaporthe ampelina)	growth inhibition (GI) [1]	inhibition of growth at 30 µM (Botrytis cinerea)	growth inhibition (GI) (Colletotrichum fragariae [2])	growth inhibition (GI) (Fusarium oxysporum)	growth inhibition (GI) (Colletotrichum acutatum [3])	Activity [4]	zone of inhibition at 50 µg/mL (Colletotrichum fragariae [5])	zone of inhibition at 100 µg/mL [6]	Activity (Colletotrichum acutatum [7])	zone of inhibition at 100 µg/mL (Colletotrichum fragariae [8])	zone of inhibition at 25 µg/mL (Colletotrichum fragariae [9])	Activity (Phomopsis obscurans [10])	inhibition of growth at 30 µM (Phomopsis obscurans [11])
CC1=CC(=O)C[C@@H]2[C@@](C)(CC/C(C)=C/C(=O)O)[C@H](C)CC[C@@]12C [2-OXO-KOLAVENIC ACID]	46%	inactive	23%	inactive	inactive	inactive	Dose-dependent effect and tde	8 mm	0 mm	Dose-dependent effect and tde	8 mm	6 mm	Dose-dependent effect and tde	8%
CC1=CCC[C@@H]2[C@@](C)(CC/C(C)=C/C(=O)O)[C@H](C)CC[C@@]12C [KOLAVENIC ACID]	50%	inactive	23%	inactive	inactive	inactive	Dose-dependent effect and tde	8.5 mm	9.5 mm	Dose-dependent effect and tde	9 mm	5 mm	Dose-dependent effect and tde	26%
